Reference: article PMC2695835 (Bioorganic & medicinal chemistry, 2009)
Values joined by “and” are separate entries in the source; they are usually repeats but may differ in a detail not shown here. Equal entries are not always repeated. Where two headings read alike, the source gives them in different places. Marks after values point to notes of the source that are not given here. One block for each compound: values may come before it.

Tests used:
GIVA cPLA2 [1] = target: T1, GIVA cPLA2 (Homo sapiens, UniProt P47712); details: reference 2-oxoamide inhibitors; ref [15]; cited from earlier work
T1 sequence (P47712 1-749): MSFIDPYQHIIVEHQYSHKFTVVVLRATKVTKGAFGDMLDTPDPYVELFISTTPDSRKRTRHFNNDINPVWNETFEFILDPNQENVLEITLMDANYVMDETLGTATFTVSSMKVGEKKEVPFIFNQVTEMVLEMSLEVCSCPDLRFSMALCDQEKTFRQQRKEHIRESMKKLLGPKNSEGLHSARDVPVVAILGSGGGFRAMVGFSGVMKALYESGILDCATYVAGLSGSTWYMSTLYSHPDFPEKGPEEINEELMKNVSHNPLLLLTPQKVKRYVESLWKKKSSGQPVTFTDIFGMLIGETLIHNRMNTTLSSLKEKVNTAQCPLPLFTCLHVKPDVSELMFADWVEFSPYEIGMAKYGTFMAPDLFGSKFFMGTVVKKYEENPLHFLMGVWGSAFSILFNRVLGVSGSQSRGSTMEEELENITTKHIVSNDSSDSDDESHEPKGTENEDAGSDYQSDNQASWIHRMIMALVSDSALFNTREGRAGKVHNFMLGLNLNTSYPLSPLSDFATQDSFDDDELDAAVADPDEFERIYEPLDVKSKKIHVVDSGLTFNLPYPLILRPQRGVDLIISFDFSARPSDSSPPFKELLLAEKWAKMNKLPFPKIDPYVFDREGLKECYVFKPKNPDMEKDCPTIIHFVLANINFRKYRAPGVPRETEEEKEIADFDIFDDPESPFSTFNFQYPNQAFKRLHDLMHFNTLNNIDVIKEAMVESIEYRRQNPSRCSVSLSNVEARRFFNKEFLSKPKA

GVIA iPLA2 = target: T2, GVIA iPLA2 (Homo sapiens, UniProt O60733); details: reference 2-oxoamide inhibitors; ref [15]; cited from earlier work
T2 sequence (O60733 1-806): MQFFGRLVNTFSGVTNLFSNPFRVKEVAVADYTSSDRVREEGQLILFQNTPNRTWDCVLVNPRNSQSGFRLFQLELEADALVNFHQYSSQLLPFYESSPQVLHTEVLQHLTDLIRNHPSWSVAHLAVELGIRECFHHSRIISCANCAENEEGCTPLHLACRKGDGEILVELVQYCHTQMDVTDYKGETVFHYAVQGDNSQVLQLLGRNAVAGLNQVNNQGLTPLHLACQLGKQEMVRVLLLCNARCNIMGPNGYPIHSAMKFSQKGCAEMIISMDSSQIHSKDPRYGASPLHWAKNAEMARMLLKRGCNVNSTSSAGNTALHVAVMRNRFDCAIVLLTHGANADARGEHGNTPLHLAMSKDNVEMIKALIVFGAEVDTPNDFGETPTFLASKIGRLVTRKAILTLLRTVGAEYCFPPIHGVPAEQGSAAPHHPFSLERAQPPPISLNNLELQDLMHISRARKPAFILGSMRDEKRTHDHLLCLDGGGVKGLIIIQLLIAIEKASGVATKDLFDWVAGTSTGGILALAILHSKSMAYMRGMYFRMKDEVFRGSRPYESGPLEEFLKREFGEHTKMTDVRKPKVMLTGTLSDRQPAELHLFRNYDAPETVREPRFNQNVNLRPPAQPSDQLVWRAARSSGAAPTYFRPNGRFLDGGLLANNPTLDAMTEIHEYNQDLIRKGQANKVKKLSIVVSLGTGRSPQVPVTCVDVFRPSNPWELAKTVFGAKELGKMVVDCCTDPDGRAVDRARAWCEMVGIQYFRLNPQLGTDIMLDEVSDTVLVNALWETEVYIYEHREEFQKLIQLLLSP

GIVA cPLA2 [2] = target: T1, GIVA cPLA2; assay: In vitro GIVA cPLA2 inhibition, mixed micellar modified Dole assay; format: biochemical; details: mole fraction of inhibitor in total substrate interface required to inhibit the enzyme by 50%; mixed micelles
RAW 264.7 macrophages = format: cell-based; details: Mus musculus; for IC50: RAW264.7, read-out: IC50 for the inhibition of arachidonic acid release, RAW 264.7 cells stimulated with Kdo2-Lipid A, concentration for half maximal inhibition of the maximum inhibition observed; for inhibition at 25 µM: RAW264.7, read-out: AA Release Inhibition (%)
How it was run: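 Mouse RAW 264.7 macrophages were grown in DMEM with 10% FBS, 2 mM glutamine, penicillin/streptomycin and non-essential amino acids at 37 °C in 5% CO2. Cells were seeded at 2 × 10^6 per well and left to adhere overnight. Test compound (25 μM) was added 30 min before Kdo2-Lipid A, and supernatants were collected 1 h later. AA was extracted, quantified by HPLC-MS and normalized to cell number by DNA quantitation.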

Structure (SMILES): CCCCCCCCCCCCCCC(=O)C(=O)NCCCC(=O)CO [AX006]
GIVA cPLA2 XI(50) (GIVA cPLA2 [1]): 0.024 mole fraction and 0.024 ± 0.015 ^b mole fraction

Structure (SMILES): CCCCCCCCCCCCCCC(=O)C(=O)NCCCC(=O)COCC [AX048]
GIVA cPLA2 XI(50) (GIVA cPLA2 [1]): 0.022 ± 0.009 ^b mole fraction | GVIA iPLA2 XI(50) (GVIA iPLA2): 0.027 ± 0.009 ^b mole fraction

Structure (SMILES): CCCCCCCCCCCCCCC(=O)C(=O)N[C@@H](CCCC)C(=O)NCC(=O)OC [Compound 4a, (S)-Methyl 2-(2-(2-oxohexadecanamido)hexanamido)acetate]
GIVA cPLA2 XI(50) (GIVA cPLA2 [2]): 0.021 ± 0.009 mole fraction

Structure (SMILES): CCCCCCCCCCCCCCC(=O)C(=O)N[C@H](C(=O)NCC(=O)OC(C)(C)C)C(C)C [Compound 8b, (S)-tert-Butyl 2-(3-methyl-2-(2-oxohexadecanamido)butanamido)acetate]
GIVA cPLA2 XI(50) (GIVA cPLA2 [2]): 0.028 ± 0.015 mole fraction

GIVA cPLA2 XI(50) (GIVA cPLA2 [2]): 0.035 ± 0.014 mole fraction
Structure (SMILES): CCCCCCCCCCCCCCC(=O)C(=O)N[C@@H](CCCC)C(=O)NCC(=O)O [Compound 9a, (S)-2-(2-(2-Oxohexadecanamido)hexanamido)acetic acid]

GIVA cPLA2 XI(50) (GIVA cPLA2 [2]): 0.061 ± 0.017 mole fraction
Structure (SMILES): CCCCCCCCCCCCCCC(=O)C(=O)N[C@H](C(=O)NCC(=O)O)C(C)C [Compound 9b, (S)-2-(3-Methyl-2-(2-oxohexadecanamido)butanamido)acetic acid]

IC50 (RAW 264.7 macrophages): ~2 µM
Structure (SMILES): CCCCCCCCCCCCCCC(=O)C(=O)N[C@@H](CCCC)COCC(=O)O [Compound 18, (S)-2-(2-(2-oxohexadecanamido)hexyloxy)acetic acid]
GIVA cPLA2 XI(50) (GIVA cPLA2 [2]): 0.017 mole fraction and 0.017 ± 0.002 mole fraction

IC50 (RAW 264.7 macrophages): ~25 µM
Structure (SMILES): CCCCCCCCCCCCCCC(=O)C(=O)NCCCC(=O)O [Compound 19]
inhibition at 25 µM (RAW 264.7 macrophages): 52 ± 5%

IC50 (RAW 264.7 macrophages): 10 µM
Structure (SMILES): CCCCCCCCCCC(=O)C(=O)N[C@@H](CCCC)CCC(=O)O [Compound 20]
inhibition at 25 µM (RAW 264.7 macrophages): 56 ± 6%

Structure (SMILES): CCCCCCCCCCC(=O)C(=O)N[C@@H](CCCC)C(=O)O [Compound 21]
inhibition at 25 µM (RAW 264.7 macrophages): 27 ± 6%

Structure (SMILES): CCCCCCCCCCCCCCC(=O)C(=O)N[C@H](CCC(=O)O)CC(C)C [Compound 25]
inhibition at 25 µM (RAW 264.7 macrophages): 62 ± 5%

Structure (SMILES): CCCCCCCCCCCCCCC(=O)C(=O)N[C@@H](CCCC)CCC(=O)O [Compound 26]
inhibition at 25 µM (RAW 264.7 macrophages): 79 ± 0.5%

Structure (SMILES): CCCCCCCCCCCCCCC(=O)C(=O)N[C@H](/C=C/C=C/C(=O)O)CCCC [Compound 28]
inhibition at 25 µM (RAW 264.7 macrophages): 6 ± 10%

IC50 (RAW 264.7 macrophages): ~25 µM
Structure (SMILES): CCCCCCCCCCCCCCC(=O)C(=O)N[C@H](/C=C/C(=O)O)CCCC [Compound 30]
inhibition at 25 µM (RAW 264.7 macrophages): 74 ± 8%

Structure (SMILES): CCCCCCCCCCCCCCC(=O)C(=O)N[C@H](/C=C/C(=O)OCC)CCCC [Compound 33]
inhibition at 25 µM (RAW 264.7 macrophages): 16 ± 6%

Structure (SMILES): CCCCCCCCCCCCCCC(=O)C(=O)NCCCCC(=O)OC(C)(C)C [Compound 34]
inhibition at 25 µM (RAW 264.7 macrophages): 11 ± 6%

IC50 (RAW 264.7 macrophages): 7 µM
Structure (SMILES): CCCCCCCCCCCCCCC(=O)C(=O)N[C@@H](CCCC)CCCC(=O)O [Compound 35]
inhibition at 25 µM (RAW 264.7 macrophages): 59 ± 4%

Structure (SMILES): CCCCCCCCCCCCCCC(=O)C(=O)NCC(=O)OC [Compound 37]
inhibition at 25 µM (RAW 264.7 macrophages): 30 ± 2%
